{"source": "ChEMBL document CHEMBL1140516", "about": "“Dual-acting agents that possess reversing resistance and anticancer activities: Design, synthesis, MES-SA/Dx5 cell assay, and SAR of Benzyl 1,2,3,5,11,11a-hexahydro-3,3-dimethyl-1-oxo-6H-imidazo[3',4':1,2]pyridin[3,4-b]indol-2-substitutedacetates” (Bioorg Med Chem, 2007)", "data": [{"test": "Growth inhibition of doxorubicin-sensitive human MES-SA cells after 48 hrs by MTT assay", "assay_type": "functional, cell-based", "conditions": "not given", "how_it_was_run": "(§1)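 MES-SA or MES-SA/Dx5 cells in exponential growth were seeded at 1×10^5/mL in McCoy's 5A with 10% FCS, penicillin and streptomycin on poly-L-lysine-coated plates and held 4 h at 37 °C, 5% CO2. Doxorubicin was then added at final 0.04–10.00 µM (serial halving) for 48 h. Read-out was MTT, with dried formazan dissolved in DMSO and absorbance read. Survival% = (treated−blank)/(control−blank), and IC50 was taken from the survival–concentration plot.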", "units": {"IC50": "nM"}, "values": [{"smiles": "COc1cccc2c1C(=O)c1c(O)c3c(c(O)c1C2=O)C[C@@](O)(C(=O)CO)C[C@@H]3O[C@H]1C[C@H](N)[C@H](O)[C@H](C)O1", "note": "[DOXORUBICIN]", "IC50": 347}]}, {"test": "Growth inhibition of doxorubicin-resistant human MES-SA/Dx5 cells after 48 hrs by MTT assay", "assay_type": "functional, cell-based", "conditions": "MES-SA/Dx5, 48 h", "how_it_was_run": "as §1", "units": {"IC50": "nM"}, "values": [{"smiles": "COc1cccc2c1C(=O)c1c(O)c3c(c(O)c1C2=O)C[C@@](O)(C(=O)CO)C[C@@H]3O[C@H]1C[C@H](N)[C@H](O)[C@H](C)O1", "note": "[DOXORUBICIN]", "IC50": 1550}]}, {"test": "Growth inhibition of doxorubicin-resistant human MES-SA/Dx5 cells at 1.0 uM after 48 hrs by MTT assay", "assay_type": "functional", "conditions": "MES-SA/Dx5, 48 h", "how_it_was_run": "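Exponential-phase MES-SA/Dx5 cells were seeded at 1×10^5/mL in McCoy's 5A with 10% FCS and penicillin/streptomycin on poly-L-lysine-coated wells and preincubated 4 h at 37 °C under 5% CO2. Compound was added in medium as a 1 µmol/L solution and cells were grown 48 h. In the MTT read-out, DMSO-dissolved formazan absorbance was measured. Inhibition% = 1 − (drug−blank)/(control−blank), with untreated cells as control and a cell-free blank.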", "units": {"inhibition at 1 µM": "%"}, "values": [{"smiles": "CC1(C)N2Cc3[nH]c4ccccc4c3C[C@H]2C(=O)N1[C@@H](Cc1ccccc1)C(=O)OCc1ccccc1", "inhibition at 1 µM": 31.2}, {"smiles": "CCC(C)[C@@H](C(=O)OCc1ccccc1)N1C(=O)[C@@H]2Cc3c([nH]c4ccccc34)CN2C1(C)C", "note": "(stereo partly specified)", "inhibition at 1 µM": 0}, {"smiles": "CC1(C)N2Cc3[nH]c4ccccc4c3C[C@H]2C(=O)N1[C@@H](CCC(=O)OCc1ccccc1)C(=O)OCc1ccccc1", "inhibition at 1 µM": 13.4}, {"smiles": "CC1(C)N(CC(=O)OCc2ccccc2)C(=O)[C@@H]2Cc3c([nH]c4ccccc34)CN21", "inhibition at 1 µM": 0}, {"smiles": "CC(C)[C@@H](C(=O)OCc1ccccc1)N1C(=O)[C@@H]2Cc3c([nH]c4ccccc34)CN2C1(C)C", "inhibition at 1 µM": 0}, {"smiles": "CC1(C)N2Cc3[nH]c4ccccc4c3C[C@H]2C(=O)N1[C@@H](COCc1ccccc1)C(=O)OCc1ccccc1", "inhibition at 1 µM": 0}, {"smiles": "CC1(C)N2Cc3[nH]c4ccccc4c3C[C@H]2C(=O)N1[C@@H](CC(N)=O)C(=O)OCc1ccccc1", "inhibition at 1 µM": 0}, {"smiles": "CC1(C)N2Cc3[nH]c4ccccc4c3C[C@H]2C(=O)N1[C@@H](CCCCNC(=O)OCc1ccccc1)C(=O)OCc1ccccc1", "inhibition at 1 µM": 0}, {"smiles": "C[C@@H](C(=O)OCc1ccccc1)N1C(=O)[C@@H]2Cc3c([nH]c4ccccc34)CN2C1(C)C", "inhibition at 1 µM": 0}, {"smiles": "CC1(C)N2Cc3[nH]c4ccccc4c3C[C@H]2C(=O)N1[C@@H](CC(=O)OCc1ccccc1)C(=O)OCc1ccccc1", "inhibition at 1 µM": 31.2}, {"smiles": "CC1(C)N2Cc3[nH]c4ccccc4c3C[C@H]2C(=O)N1[C@@H](Cc1c[nH]c2ccccc12)C(=O)OCc1ccccc1", "inhibition at 1 µM": 0}, {"smiles": "CC(C)C[C@@H](C(=O)OCc1ccccc1)N1C(=O)[C@@H]2Cc3c([nH]c4ccccc34)CN2C1(C)C", "inhibition at 1 µM": 38.9}, {"smiles": "CC1(C)N2Cc3[nH]c4ccccc4c3C[C@H]2C(=O)N1[C@@H](CCC(N)=O)C(=O)OCc1ccccc1", "inhibition at 1 µM": 0}, {"smiles": "CC1(C)N2Cc3[nH]c4ccccc4c3C[C@H]2C(=O)N1[C@@H](Cc1ccc(O)cc1)C(=O)OCc1ccccc1", "inhibition at 1 µM": 0}]}]}
